Test system: Fibroblast
Test: Multiplex assay against human fibroblast
Assay type: toxicity, cell-based
Outline: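 With compound added, live cells were imaged on a CQ1 microscope at 37°C and 5% CO2; staining with Hoechst33342, BioTracker Green Microtubule Cytoskeleton Dye, MitoTracker Red and Annexin V Alexa Fluor 680 had been done at seeding. The CellPathfinder machine-learning gating scheme split cells into Hoechst high-intensity objects or normal cells, normal cells into healthy, pyknosed or fragmented nuclei, and pyknosed cells into mitotic or apoptotic. The tubulin, mitochondrial-mass and membrane-permeability phenotypes are per cents of healthy-nucleus cells.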

[1] = 12 h, 1 µM, compound concentration 1 uM, replicate 1
[2] = 12 h, 1 µM, compound concentration 1 uM, replicate 2
[3] = 12 h, 10 µM, compound concentration 10 uM, replicate 1
[4] = 12 h, 10 µM, compound concentration 10 uM, replicate 2
[5] = 24 h, 1 µM, compound concentration 1 uM, replicate 1
[6] = 24 h, 1 µM, compound concentration 1 uM, replicate 2
[7] = 24 h, 10 µM, compound concentration 10 uM, replicate 1
[8] = 24 h, 10 µM, compound concentration 10 uM, replicate 2
[9] = 48 h, 1 µM, compound concentration 1 uM, replicate 1
[10] = 48 h, 1 µM, compound concentration 1 uM, replicate 2
[11] = 48 h, 10 µM, compound concentration 10 uM, replicate 1
[12] = 48 h, 10 µM, compound concentration 10 uM, replicate 2

Q: What does the source list for CC(C)(C)c1ccc(S(=O)(=O)Nc2ccc(Cl)cc2C(=O)c2cc[n+]([O-])cc2)cc1 [VERCIRNON]?
A: Population Apoptotic (%) [1]: 63%; Population Fragmented Nuclei (%) [1]: 19%; Population Healthy Nuclei (%) [1]: 65%; Population Hoechst High Intensity Objects (%) [1]: 2%; Population Membrane Permeable-Phenotype (%) [1]: 1%; Population Mitochondria Different-Phenotype (%) [1]: 3%; Population Mitotic Cells (%) [1]: 36%; Population Normal (%) [1]: 97%; Population Pyknosed Nuclei (%) [1]: 15%; Population Tubulin-Different-Phenotype (%) [1]: 20%; Total Cell Count [1]: 148; Population Apoptotic (%) [2]: 50%; Population Fragmented Nuclei (%) [2]: 27%; Population Healthy Nuclei (%) [2]: 46%; Population Hoechst High Intensity Objects (%) [2]: 7%; Population Membrane Permeable-Phenotype (%) [2]: 6%; Population Mitochondria Different-Phenotype (%) [2]: 1%; Population Mitotic Cells (%) [2]: 50%; Population Normal (%) [2]: 92%; Population Pyknosed Nuclei (%) [2]: 25%; Population Tubulin-Different-Phenotype (%) [2]: 41%; Total Cell Count [2]: 152; Population Apoptotic (%) [3]: 59%; Population Fragmented Nuclei (%) [3]: 14%; Population Healthy Nuclei (%) [3]: 64%; Population Hoechst High Intensity Objects (%) [3]: 3%; Population Membrane Permeable-Phenotype (%) [3]: 3%; Population Mitochondria Different-Phenotype (%) [3]: 1%; Population Mitotic Cells (%) [3]: 40%; Population Normal (%) [3]: 96%; Population Pyknosed Nuclei (%) [3]: 21%; Population Tubulin-Different-Phenotype (%) [3]: 46%; Total Cell Count [3]: 107; Population Apoptotic (%) [4]: 48%; Population Fragmented Nuclei (%) [4]: 30%; Population Healthy Nuclei (%) [4]: 44%; Population Hoechst High Intensity Objects (%) [4]: 5%; Population Membrane Permeable-Phenotype (%) [4]: 8%; Population Mitochondria Different-Phenotype (%) [4]: 10%; Population Mitotic Cells (%) [4]: 51%; Population Normal (%) [4]: 94%; Population Pyknosed Nuclei (%) [4]: 25%; Population Tubulin-Different-Phenotype (%) [4]: 66%; Total Cell Count [4]: 114; Population Apoptotic (%) [5]: 55%; Population Fragmented Nuclei (%) [5]: 23%; Population Healthy Nuclei (%) [5]: 62%; Population Hoechst High Intensity Objects (%) [5]: 0%; Population Membrane Permeable-Phenotype (%) [5]: 4%; Population Mitochondria Different-Phenotype (%) [5]: 1%; Population Mitotic Cells (%) [5]: 45%; Population Normal (%) [5]: 99%; Population Pyknosed Nuclei (%) [5]: 14%; Population Tubulin-Different-Phenotype (%) [5]: 27%; Total Cell Count [5]: 141; Population Apoptotic (%) [6]: 54%; Population Fragmented Nuclei (%) [6]: 25%; Population Healthy Nuclei (%) [6]: 57%; Population Hoechst High Intensity Objects (%) [6]: 7%; Population Membrane Permeable-Phenotype (%) [6]: 7%; Population Normal (%) [6]: 92%; Population Pyknosed Nuclei (%) [6]: 16%; Population Tubulin-Different-Phenotype (%) [6]: 40%; Total Cell Count [6]: 142; Population Apoptotic (%) [7]: 66%; Population Fragmented Nuclei (%) [7]: 16%; Population Healthy Nuclei (%) [7]: 66%; Population Hoechst High Intensity Objects (%) [7]: 1%; Population Membrane Permeable-Phenotype (%) [7]: 4%; Population Mitochondria Different-Phenotype (%) [7]: 2%; Population Mitotic Cells (%) [7]: 33%; Population Normal (%) [7]: 98%; Population Pyknosed Nuclei (%) [7]: 16%; Population Tubulin-Different-Phenotype (%) [7]: 40%; Total Cell Count [7]: 114; Population Apoptotic (%) [8]: 41%; Population Fragmented Nuclei (%) [8]: 32%; Population Healthy Nuclei (%) [8]: 42%; Population Hoechst High Intensity Objects (%) [8]: 0%; Population Membrane Permeable-Phenotype (%) [8]: 21%; Population Mitochondria Different-Phenotype (%) [8]: 9%; Population Mitotic Cells (%) [8]: 58%; Population Normal (%) [8]: 99%; Population Pyknosed Nuclei (%) [8]: 24%; Population Tubulin-Different-Phenotype (%) [8]: 82%; Total Cell Count [8]: 120; Population Apoptotic (%) [9]: 61%; Population Fragmented Nuclei (%) [9]: 29%; Population Healthy Nuclei (%) [9]: 58%; Population Hoechst High Intensity Objects (%) [9]: 1%; Population Membrane Permeable-Phenotype (%) [9]: 1%; Population Mitochondria Different-Phenotype (%) [9]: 1%; Population Mitotic Cells (%) [9]: 38%; Population Normal (%) [9]: 98%; Population Pyknosed Nuclei (%) [9]: 12%; Population Tubulin-Different-Phenotype (%) [9]: 25%; Total Cell Count [9]: 151; Population Apoptotic (%) [10]: 62%; Population Fragmented Nuclei (%) [10]: 32%; Population Healthy Nuclei (%) [10]: 55%; Population Hoechst High Intensity Objects (%) [10]: 6%; Population Membrane Permeable-Phenotype (%) [10]: 6%; Population Mitochondria Different-Phenotype (%) [10]: 9%; Population Mitotic Cells (%) [10]: 37%; Population Normal (%) [10]: 93%; Population Pyknosed Nuclei (%) [10]: 11%; Population Tubulin-Different-Phenotype (%) [10]: 37%; Total Cell Count [10]: 145; Population Apoptotic (%) [11]: 62%; Population Fragmented Nuclei (%) [11]: 22%; Population Healthy Nuclei (%) [11]: 64%; Population Hoechst High Intensity Objects (%) [11]: 2%; Population Membrane Permeable-Phenotype (%) [11]: 1%; Population Mitochondria Different-Phenotype (%) [11]: 0%; Population Mitotic Cells (%) [11]: 37%; Population Normal (%) [11]: 97%; Population Pyknosed Nuclei (%) [11]: 13%; Population Tubulin-Different-Phenotype (%) [11]: 38%; Total Cell Count [11]: 120; Population Apoptotic (%) [12]: 46%; Population Fragmented Nuclei (%) [12]: 42%; Population Healthy Nuclei (%) [12]: 46%; Population Hoechst High Intensity Objects (%) [12]: 4%; Population Membrane Permeable-Phenotype (%) [12]: 16%; Population Mitochondria Different-Phenotype (%) [12]: 12%; Population Mitotic Cells (%) [12]: 53%; Population Normal (%) [12]: 95%; Population Pyknosed Nuclei (%) [12]: 11%; Population Tubulin-Different-Phenotype (%) [12]: 72%; Total Cell Count [12]: 122
